Measured values: the array DNA melting data of Ke et al. (doi:10.1101/2024.01.08.574731)

How the values were obtained:
[1] = melting temperature; fluorescence melt of hairpins on a sequencing array, two-state fit, raised by 9.35 °C to match UV melts; conditions: sodium 0.088 M
In short: (§1)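 Hairpins were imaged by Cy3 fluorescence on a sequenced MiSeq flow cell with annealed Cy3 and quencher oligos, in 50 mM Na-HEPES pH 8.0, 25 mM NaCl, in 2.5 °C steps up to 60 °C. Bootstrapped two-state fits of normalised signals gave melting temperature and folding enthalpy. Four replicates were combined by inverse variance, and fitted temperatures were raised by 9.35 °C to match UV melts.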

[2] = folding enthalpy; higher = less favourable; fluorescence melt of hairpins on a sequencing array, two-state fit; conditions: sodium 0.088 M
In short: as §1

Sequence	Tm [1]	folding enthalpy [2]
GTGTGGGGAAACTCACGC (.(((.(....).))).)	44.7 °C	-28 kcal/mol
GTGTGGGGAAACTCGCAC (((.(.(....).).)))	42.8 °C	-29.9 kcal/mol
GTGTGTCGAAAGACCAC (((.(((....))))))	54.5 °C	-28.9 kcal/mol
GTGTTACGAAAGTACAC (((.(((....))))))	47.9 °C	-27 kcal/mol
GTGTTCGAAAGAACACAC ((((((....)))..)))	65 °C	-11.8 kcal/mol
GTGTTCGAAAGAAGACAC ((((((....)))..)))	37.9 °C	-20.8 kcal/mol
GTGTTCGAAAGAATCAC ((((((....))).)))	41.5 °C	-28.2 kcal/mol
GTGTTGCGAAAGCAGCAC (((.(((....))).)))	64.3 °C	-30.2 kcal/mol
GTGTTGGGAAACCAGCAC (((.(((....))).)))	51.4 °C	-43.9 kcal/mol
GTGTTGGGAAACCGATAC ((.(.((....)).).))	33.3 °C	-18.3 kcal/mol
GTGTTTACGAAAGTACAC (((..(((....))))))	36.7 °C	-25 kcal/mol
GTGTTTCCGAAAGGACAC (((..(((....))))))	43.4 °C	-23.4 kcal/mol
GTGTTTGAAAAAACAC ((((((....))))))	52.9 °C	-38.4 kcal/mol
GTGTTTGGAAACAAATAC ((.((((....)))).))	41.2 °C	-29 kcal/mol
GTGTTTGGAAACAAGCAC (((.(((....))).)))	46.6 °C	-30.5 kcal/mol
GTGTTTTCGAAAGAACAC (((..(((....))))))	38.3 °C	-32.9 kcal/mol
GTTAAAACGAAAGTTAAC (((..(((....))))))	26.3 °C	-16.6 kcal/mol
GTTAACCGAAAGGTAAC (((.(((....))))))	40.8 °C	-18.8 kcal/mol
GTTAACGAAAGTTAAC ((((((....))))))	56 °C	-28.9 kcal/mol
GTTAAGGCGAAAGCCAAC (((..(((....))))))	32.8 °C	-11 kcal/mol
GTTAATGAAAATTAAC ((((((....))))))	40.1 °C	-25.9 kcal/mol
GTTAATGGAAACATTAAC (((((((....)))))))	49.4 °C	-37.7 kcal/mol
GTTACACCGAAAGGTAAC (((..(((....))))))	31.8 °C	-15.8 kcal/mol

Sequence	Tm [1]	folding enthalpy [2]
GTTACACGAAAGTGAAC (((.(((....))))))	36.7 °C	-15.8 kcal/mol
GTTACACGAAAGTGCAAC (((.(((....))).)))	44.7 °C	-23.6 kcal/mol
GTTACAGAAATGTAAC ((((((....))))))	46.1 °C	-33.4 kcal/mol
GTTACAGGAAACTGTAGC (.(((((....))))).)	38.9 °C	-22.6 kcal/mol
GTTACAGGAAACTGTGAC ((.((((....)))).))	44.6 °C	-30 kcal/mol
GTTACCGAAAGGTCAAC ((((((....))).)))	32.8 °C	-13.4 kcal/mol
GTTACCGAAAGGTCGAAC ((((((....)))..)))	28.2 °C	-9.83 kcal/mol
GTTACCGAAAGGTGAAC ((((((....))).)))	39.9 °C	-14.8 kcal/mol
GTTACCGAAAGGTTGAAC ((((((....)))..)))	29.2 °C	-12.8 kcal/mol
GTTACGGGAAACCGTAAC (((((((....)))))))	60.5 °C	-46 kcal/mol
GTTACGGGAAACTGTAAC (((((.(....).)))))	45.6 °C	-32.7 kcal/mol
GTTACGGGAAACTGTGAC ((.((.(....).)).))	32.5 °C	-24.5 kcal/mol
GTTACTCGAAAGAGAAAC (((.(((....))).)))	41.9 °C	-28.2 kcal/mol
GTTACTGGAAACAGTGAC ((.((((....)))).))	44.9 °C	-27.6 kcal/mol
GTTAGACGAAAGTCGAAC (((.(((....))).)))	52.4 °C	-23.5 kcal/mol
GTTAGAGCGAAAGCTAAC (((..(((....))))))	33.1 °C	-14.6 kcal/mol
GTTAGCGAAAGCTAAAAC ((((((....)))..)))	33.4 °C	-13.2 kcal/mol
GTTAGCGAAAGCTAAC ((((((....))))))	66.4 °C	-28.2 kcal/mol
GTTAGCGGAAACGTTAAC ((((.((....)).))))	44.2 °C	-28.8 kcal/mol
GTTAGTGGAAACACTAAC (((((((....)))))))	54.7 °C	-46.1 kcal/mol
GTTAGTGGAAACATTAAC ((((.((....)).))))	32.5 °C	-19.2 kcal/mol
GTTATAGCGAAAGCTAAC (((..(((....))))))	29.9 °C	-14.3 kcal/mol
GTTATCGCGAAAGCGAAC (((..(((....))))))	29.8 °C	-7.39 kcal/mol

Sequence	Tm [1]	folding enthalpy [2]
GTTATCTCGAAAGAGAAC (((..(((....))))))	29.8 °C	-11.8 kcal/mol
GTTATGCCGAAAGGCAAC (((..(((....))))))	33 °C	-7.54 kcal/mol
GTTATGCGAAAGCAAAAC (((.(((....))).)))	41.2 °C	-21 kcal/mol
GTTATGCGAAAGCACAAC (((.(((....))).)))	40.4 °C	-20.3 kcal/mol
GTTATGGGAAACCATAAC (((((((....)))))))	54 °C	-43.7 kcal/mol
GTTATGGGAAACTATAAC (((((.(....).)))))	34.6 °C	-23.8 kcal/mol
GTTCAACGAAAGTTTAAC (((.(((....))).)))	35.2 °C	-22.9 kcal/mol
GTTCACGAAAGTGAAC ((((((....))))))	68.4 °C	-34.7 kcal/mol
GTTCACGAAAGTGCAAC ((((((....))).)))	37.8 °C	-16.8 kcal/mol
GTTCACGAAAGTGGCAAC ((((((....)))..)))	31.4 °C	-8.43 kcal/mol
GTTCACGAAAGTGTAAC ((((((....))).)))	38.7 °C	-18.8 kcal/mol
GTTCACGAAAGTGTGAAC ((((((....)))..)))	47.3 °C	-25.7 kcal/mol
GTTCAGCCGAAAGGCAAC (((..(((....))))))	31.4 °C	-7.39 kcal/mol
GTTCAGGAAACTGAAC ((((((....))))))	53.8 °C	-36.7 kcal/mol
GTTCAGGGAAACCCGAAC ((((.((....)).))))	42.3 °C	-31.7 kcal/mol
GTTCCCCGAAAGGGAAC (((.(((....))))))	61.2 °C	-29.6 kcal/mol
GTTCCCCGAAAGGGTAAC (((.(((....))).)))	40.9 °C	-19.9 kcal/mol
GTTCCCGAAAGGGCGAAC ((((((....)))..)))	31.5 °C	-9.4 kcal/mol
GTTCCCGAAAGGGGTAAC ((((((....)))..)))	29.8 °C	-12.2 kcal/mol
GTTCCCGAAAGGGTGAAC ((((((....)))..)))	35.5 °C	-12.5 kcal/mol
GTTCCCGGAAACAGGAAC (((((.(....).)))))	39.5 °C	-32.5 kcal/mol
GTTCCCGGAAACGGGGAC ((.((((....)))).))	58.5 °C	-26.8 kcal/mol
